Screens: PubChem, The Scripps Research Institute Molecular Screening Center
A selection: hits, their analogues and other compounds. The true share with any hit is near 1.1%.
proCasp3 act: procaspase-3 (human) activation; AID 463141; activation, % at 8.5 µM; hit rate 0.11% among 330,000; P42574; recombinant procaspase-3 D3A, Ac-DEVD-pNA absorbance 405 nm;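 active means activation above the mean of all tested compounds plus 3 SD, cut at about 21% in these data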;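 further: 0% = DMSO alone and 100% = DMSO wells spiked with extra 5 µM PC-3 D3A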
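Compound: 8.5 µM single point, 0.8% DMSO / Material: Autoprocessing-dead procaspase-3 D3A mutant enzyme / Timing: 1 h preincubation plus 2 h reaction at 25 °C / Medium: Zinc-free HEPES/NaCl buffer with 0.01% Triton X-100 at pH 7.4 / Technique: 405 nm absorbance of p-nitroaniline, reads at 0 and 120 min / Repeats: one well per compound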
LYPLA1 inh: blocks human lysophospholipase 1, a PME1 counter-screen; O75608; recombinant LYPLA1, FP-Rh probe fluorescence polarization; inhibition, % at 5.9 µM; hit rate 0.16% among 320,000;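 active means inhibition above the mean of all tested compounds plus 3 SD, set per campaign, cut at about 14% in these data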;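 further: inhibitors block serine hydrolase probe labeling of LYPLA1 so polarization falls; 0% = enzyme with DMSO and 100% = wells lacking LYPLA1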
LYPLA2 inh: blocks human lysophospholipase 2, a PME1 counter-screen. O95372. hit rate 0.38% among 320,000. recombinant LYPLA2, FP-Rh probe fluorescence polarization. inhibition, % at 5.9 µM;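 active means inhibition above the screen-wide mean plus 3 SD, limit set per campaign, cut at about 26% in these data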;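 further: 0% = LYPLA2 with DMSO and 100% = wells lacking LYPLA2 enzyme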
PREPL inhibitor: human PREPL enzyme inhibition; hit rate 0.68% among 320,000; recombinant PREPL, fluorescence polarization activity-based probe; Q4J6C6; inhibition, % at 5.96 µM;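 further: 0% = enzyme with DMSO and 100% = wells lacking enzyme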
proCasp7 act: counter-screen for procaspase-3 activators: activators of human procaspase-7; P55210; recombinant procaspase-7, Ac-DEVD-pNA absorbance 405 nm; D23A/D198A/D206A triple mutant, cannot self-cleave; scale: DMSO 0, 5 µM enzyme 100; activation, % at 8.5 µM; hit rate 0.093% among 330,000;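 active means percent activation above the screen-wide mean plus 3 SD, cut at about 25% in these data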
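Assay system: Uncleavable procaspase-7 mutant enzyme; Input: 2 µM procaspase-7 mutant as dispensed; Also added: DEVD-pNA substrate; Medium: Zinc-free HEPES pH 7.4 with 300 mM NaCl, 0.01% Triton X-100; Timing: 1 h compound preincubation, 2 h substrate cleavage, 25 °C; Measured by: Epi-absorbance of released pNA at 405 nm, two timepoints.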
PREPL confirm: human PREPL inhibition, confirmation | shares compounds with PREPL inhibitor | recombinant PREPL, fluorescence polarization activity probe | inhibition, % at 5.96 µM | hit rate 67% among 2,000 | AID 2803;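 further: 0% = protein with DMSO and 100% = wells lacking protein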
* = called active by the depositor; . = no result shown. Unless noted, no stated cut-off is given here; in the data, active means inhibition above about 43%; inactive means the rest.

SMILES	proCasp3 act	LYPLA1 inh	LYPLA2 inh	PREPL inhibitor	proCasp7 act	PREPL confirm
CCN1C(=O)[C@H]2[C@@H](c3ccc(-c4ccc(OC)cc4)cc3)N3CCC[C@@]3(C(=O)OC)[C@H]2C1=O	4	-3	1	47*	6	37
COc1ccc(NCc2nn(CC(=O)c3ccc(Br)cc3)c3[n+]2CCCCC3)cc1	-3	-3	5	51*	5	55*
CCC(CO)Oc1cc(NCc2ccc(C)cc2)c2ncn(C(C)C)c2c1 (stereo not drawn)	3	.	.	40	-1	.
CCOc1cc(/C=C2/SC(=S)N(CC(=O)O)C2=O)ccc1OC(=O)c1cccs1	-8	-10	-19	65*	-21	67*
COc1cc(CC(=O)Nc2sccc2C(N)=O)cc(OC)c1OC	-6	-2	-1	1	11	.
O=C1C=C(c2cccc(CO)c2)C[C@@H](c2ccc(Cl)cc2)C1	-4	1	8	1	8	.
CN(C)S(=O)(=O)c1ccc(C(=O)NNC(=O)c2ccccc2-n2cccc2)cc1	-1	0	2	2	5	.
CC(C)N(c1ccccc1)c1ccc(NC(=O)COC(=O)CCN2C(=O)c3cccc([N+](=O)[O-])c3C2=O)cc1	-1	-6	4	59*	9	60*
O=c1c2c3c(sc2nc(NCCO)n1CCc1ccccc1)CCCCC3	-2	-1	5	164*	0	40
O=C(c1ccc(S(=O)(=O)N2CCOCC2)cc1)N1CCN(c2cccc(Cl)c2)CC1	0	-7	4	17	3	.
N#C/C(=C\c1cccnc1)c1nc2ccccc2[nH]1	-10	-2	-2	56*	-10	13
COC(=O)c1ccccc1OCCOCCOc1cccc2ccc(C)nc12	11	-2	4	49*	-1	2
O=C(CP(=O)(c1ccccc1)c1ccccc1)Nc1nc2ccccc2s1	1	-1	6	50*	1	41
Cc1ccc(S(=O)(=O)NC(=O)Nc2cccc(C)n2)cc1	-1	-2	-3	-2	15	.
COc1ccc(N2CCN(CCCNS(=O)(=O)c3c(C)noc3/C=C/N(C)C)CC2)cc1	2	1	4	71*	9	28
CCOC(=O)c1ccc2c(c1)NCc1cccc(OC)c1O2	-12	0	4	-2	5	.
Cc1ccccc1NC(=O)CSc1nnc(NC(=O)c2ccco2)s1	-4	-5	-8	-4	4	.
COc1cc(NCCCCCCCN)c2ncccc2c1	-1	0	1	55*	-25	31
CCc1ccc(-c2csc(NC(=O)C3=NN(c4ccccc4)C(=O)CC3)n2)cc1	6	-2	2	44*	-10	37
CCOc1cc(/C=C2\C(=N)N3N=C(N4CCCCC4)SC3=NC2=O)ccc1OC(=O)c1ccco1	-2	-4	0	51*	6	59*
CC(C)(C)c1ccc(C2(C)NC(=O)NC2=O)cc1 (stereo not drawn)	2	2	4	4	-10	.
O=C(NCCc1cscn1)C1CCC(=O)N(Cc2ccc(Cl)cc2)C1 (stereo not drawn)	7	-3	-2	3	9	.
CCOC(=O)C1=C(C)Nc2nc3ccccc3n2C1c1ccc(O)cc1 (stereo not drawn)	4	1	2	10	2	.
O=C(NC1CCCCC1)C1CC(=O)N(Cc2ccccc2)C1 (stereo not drawn)	3	-2	3	-1	4	.
COc1ccc(S(=O)(=O)N2CCCCCC2)cc1C(=O)N(C)CC(=O)Nc1ccccc1Cl	8	-1	4	12	-4	.
